From ChEMBL document CHEMBL2069233, “New hypotheses for the binding mode of 4- and 7-substituted indazoles in the active site of neuronal nitric oxide synthase” (Bioorg Med Chem, 2012)

How the values were obtained:
[1] = target: Nitric oxide synthase 1 (Rattus norvegicus, UniProt P29476); experiment: Inhibition of nNOS in rat cerebellum homogenates assessed as reduction in conversion of L-[3H]arginine to L-[3H]citrulline; type: tissue-based
Procedure, shortened: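 Rat cerebellum homogenate as nNOS source; L-[3H]arginine to L-[3H]citrulline conversion with 1 mM CaCl2, 200 μM β-NADPH, 0.88 μM L-arginine plus 0.12 μM L-[3H]arginine, 15 min at 37 °C. Compounds in DMSO 0.4%, tested at 0.01, 0.1, 1, 10 and 100 μM. IC50 taken from inhibition curves, mean ± sem over 3–7 experiments.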

[2] = target: Nitric oxide synthase 1 (Rattus norvegicus) (UniProt P29476); experiment: Inhibition of nNOS in rat cerebellum homogenates assessed as reduction in conversion of L-[3H]arginine to L-[3H]citrulline at 100 uM; type: tissue-based
Chain of Nitric oxide synthase 1 (Rattus norvegicus) (P29476 whole entry): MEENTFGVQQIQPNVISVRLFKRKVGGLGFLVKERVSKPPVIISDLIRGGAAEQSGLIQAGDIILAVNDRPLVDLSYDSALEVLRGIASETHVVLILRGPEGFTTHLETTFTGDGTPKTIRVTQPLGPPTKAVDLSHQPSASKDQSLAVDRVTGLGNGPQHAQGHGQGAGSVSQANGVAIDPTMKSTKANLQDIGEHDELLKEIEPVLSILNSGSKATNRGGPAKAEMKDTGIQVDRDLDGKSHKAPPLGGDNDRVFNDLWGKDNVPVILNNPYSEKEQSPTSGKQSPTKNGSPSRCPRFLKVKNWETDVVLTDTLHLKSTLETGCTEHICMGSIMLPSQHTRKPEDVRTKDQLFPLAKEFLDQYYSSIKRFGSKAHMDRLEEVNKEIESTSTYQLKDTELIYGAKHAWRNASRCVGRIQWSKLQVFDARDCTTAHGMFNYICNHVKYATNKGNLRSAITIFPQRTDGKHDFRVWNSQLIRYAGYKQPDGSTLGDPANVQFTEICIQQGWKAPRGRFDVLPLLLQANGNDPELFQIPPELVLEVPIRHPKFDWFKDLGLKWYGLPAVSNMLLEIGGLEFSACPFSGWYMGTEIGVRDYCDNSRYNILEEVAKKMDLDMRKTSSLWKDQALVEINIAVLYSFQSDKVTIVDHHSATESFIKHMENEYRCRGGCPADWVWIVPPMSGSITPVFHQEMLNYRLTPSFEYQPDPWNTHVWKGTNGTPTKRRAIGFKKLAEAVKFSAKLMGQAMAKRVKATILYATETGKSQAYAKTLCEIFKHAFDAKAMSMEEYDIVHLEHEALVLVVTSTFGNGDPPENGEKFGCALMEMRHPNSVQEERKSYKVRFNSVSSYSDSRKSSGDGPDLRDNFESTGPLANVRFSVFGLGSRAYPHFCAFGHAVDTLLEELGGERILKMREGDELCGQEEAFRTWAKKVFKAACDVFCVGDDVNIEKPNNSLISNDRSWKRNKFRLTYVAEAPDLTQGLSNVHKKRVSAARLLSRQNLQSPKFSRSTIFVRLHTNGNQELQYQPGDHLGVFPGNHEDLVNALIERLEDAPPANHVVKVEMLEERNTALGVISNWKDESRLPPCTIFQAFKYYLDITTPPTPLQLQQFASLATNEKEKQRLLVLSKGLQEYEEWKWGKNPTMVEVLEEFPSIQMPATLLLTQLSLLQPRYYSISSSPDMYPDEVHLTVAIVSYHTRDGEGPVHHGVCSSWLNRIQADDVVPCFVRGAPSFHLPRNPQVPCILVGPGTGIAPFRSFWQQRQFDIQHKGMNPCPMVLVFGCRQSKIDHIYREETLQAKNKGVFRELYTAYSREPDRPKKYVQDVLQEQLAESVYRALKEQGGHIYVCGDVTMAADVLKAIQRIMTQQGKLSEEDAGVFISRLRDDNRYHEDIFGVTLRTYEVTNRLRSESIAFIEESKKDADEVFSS

Chain of Nitric oxide synthase 1 (P29476 whole entry): as above

Row | SMILES | IC50 [1] [µM] | inhibition [2] [%]
1 | Cn1cc2c(Br)cccc2n1 | > 100 | 19
2 | CCn1cc2c([N+](=O)[O-])cccc2n1 | > 100 | 34
3 | Cn1cc2c([N+](=O)[O-])cccc2n1 | > 100 | 34
4 | CCn1ncc2c([N+](=O)[O-])cccc21 | 51.7 | 67
5 | CCn1ncc2c(Br)cccc21 | 72.5 | 61
6 | CCn1cc2c(Br)cccc2n1 | > 100 | 0

These reach a lower IC50 [1]. Values come first.

Row | IC50 [1] [µM] | inhibition [2] [%] | SMILES
7 | 42.5 | 63 | N#Cc1cccc2[nH]ncc12
8 | 28.2 | 75 | Cn1ncc2c(Br)cccc21
9 | 10.6 | 86 | Cn1ncc2c([N+](=O)[O-])cccc21
